# Activity calls are given as the source filed them. No cut-off for these calls is given here.
# Key:
# L1210 = assay: In vitro growth inhibition of murine leukemia L1210 cells after 40 hours exposure.; assay type: functional, cell-based; settings: Mus musculus, L1210, 40 h
# Nucleic Acid [1] = assay: The compound was tested for DNA (from Escherichia coli plasmid pNZ116 ) binding constant to poly[d(A-T)] determined by ethidium bromide displacement; assay type: nucleic-acid assay
# How it was run: (§1)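 Binding constants to poly[d(A-T)] and poly[d(G-C)] were determined by ethidium bromide displacement.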
# Nucleic Acid [2] = assay: The compound was tested for DNA (from Escherichia coli plasmid pNZ116 ) binding constant to poly[d(G-C)] determined by ethidium bromide displacement; assay type: nucleic-acid assay; how it was run: as §1
# P388 [3] = assay: Percent increase in life span of drug treated tumor( P388 leukemia cells)-bearing animal compared to that of untreated tumor bearing control when treated at optimal dose; assay type: functional, Mus musculus
# P388 [4] = assay: Optimal dose administered intraperitoneally as a solution in 0.1 mL of 30% v/v ethanol-water on days 1,5 and 9 after intraperitoneal inoculation of 10 e6 P388 leukemia cells; ND means no data; assay type: functional, Mus musculus
# P388 [5] = assay: Percent increase in life span of drug treated tumor( P388 leukemia cells)-bearing animal compared to that of untreated tumor bearing control when treated at optimal dose; Compound inactive at all dose levels up to toxic ones; assay type: functional; settings: Mus musculus
# P388 [6] = assay: Optimal dose administered intraperitoneally as a solution in 0.1 mL of 30% v/v ethanol-water on days 1,5 and 9 after intraperitoneal inoculation of 10 e6 P388 leukemia cells; assay type: functional, Mus musculus
# [7] = The pKa value spectrophotometrically in water at 25 degree Centigrade; assay type: physicochemical
# P388 [8] = assay: Percent increase in life span of drug treated tumor( P388 leukemia cells)-bearing animal compared to that of untreated tumor bearing control when treated at optimal dose; NA means not active compound inactive at all dose levels up to toxic ones; assay type: functional; settings: Mus musculus
# P388 [9] = assay: Percent increase in life span of drug treated tumor( P388 leukemia cells)-bearing animal compared to that of untreated tumor bearing control when treated at optimal dose; NA means not active; assay type: functional; settings: Mus musculus
IC50 (L1210),Log K (Nucleic Acid [1]),Log K (Nucleic Acid [2]),Compound,OD (P388 [6]),other results
4 µM,–,–,CN(C)CCCNC1=Nc2cccc3cccc(c23)N1,–,–
5.7 µM,–,–,CN(C)CCCSC1=Nc2cccc3cccc(c23)N1,–,–
2.5 µM,5.77,5.9,CN(C)CCNC1=Nc2cccc3cccc(c23)N1,65 mg/kg/day,ILS (P388 [5]): inactive
1.5 µM,–,–,CN(C)CCCCNC(=O)C1=Nc2cccc3cccc(c23)N1,–,–
> 21 µM,–,–,CN(C)CCCNC(=O)CC1=Nc2cccc3cccc(c23)N1,–,–
1.8 µM,5.78,6.1,CN(C)CCSC1=Nc2cccc3cccc(c23)N1,150 mg/kg/day,pKa [7]: 2.66; ILS (P388 [5]): inactive
16.7 µM,5.74,5.88,CN(C)CCNC(=O)CC1=Nc2cccc3cccc(c23)N1,65 mg/kg/day,ILS (P388 [9]): inactive
0.44 µM,6.51,6.51,CN(C)CCNC(=O)C1=Nc2cccc3cccc(c23)N1,150 mg/kg/day,pKa [7]: 1.74; ILS (P388 [5]): inactive
1.1 µM,–,–,CCN(CC)CCNC(=O)C1=Nc2cccc3cccc(c23)N1,–,–
0.87 µM,–,–,CN(C)CCCNC(=O)C1=Nc2cccc3cccc(c23)N1,–,–

# Continued, compound first:
Compound,IC50 (L1210),Log K (Nucleic Acid [1]),Log K (Nucleic Acid [2]),OD (P388 [6]),other results
CN(C)CCCCN1C(=O)c2cccc3cccc(c23)C1=O,1.9 µM,–,–,–,–
O=C(NCCN1CCOCC1)C1=Nc2cccc3cccc(c23)N1,14.1 µM,–,–,–,–
CN(C)CCN1C(=O)c2cccc3cccc(c23)C1=O,1.6 µM,5.46,5.87,–,ILS (P388 [3]): 31%; OD (P388 [4]): 150 mg/kg/day
CN(C)CCCN1C=Nc2cccc3cccc1c23,15.3 µM,–,–,150 mg/kg/day,pKa [7]: 5.1; ILS (P388 [8]): inactive
O=C(NCCN1CCCCC1)C1=Nc2cccc3cccc(c23)N1,1.3 µM,–,–,–,–
CN(C)CCCCN1C=Nc2cccc3cccc1c23,2.2 µM,–,–,–,pKa [7]: 5.3
CN(C)CCN1C=Nc2cccc3cccc1c23,20 µM,5.17,5.31,150 mg/kg/day,pKa [7]: 4.64; ILS (P388 [5]): inactive
CN(C)CCNC(=O)C1=Nc2cccc3cncc(c23)N1,21.7 µM,5.71,5.88,65 mg/kg/day,ILS (P388 [5]): inactive
